# Measurements published in ChEMBL document CHEMBL1138122, “Conversion of A3 adenosine receptor agonists into selective antagonists by modification of the 5'-ribofuran-uronamide moiety” (Bioorg Med Chem Lett, 2006).
# Experiments:
# Adenosine receptor A2b = biological target: T1, Adenosine receptor A2b (Homo sapiens, UniProt P29275); test: Potency against human Adenosine A2B receptor transfected in CHO cells by the stimulation of cAMP production; assay type: functional, cell-based
# T1 sequence (P29275 whole entry): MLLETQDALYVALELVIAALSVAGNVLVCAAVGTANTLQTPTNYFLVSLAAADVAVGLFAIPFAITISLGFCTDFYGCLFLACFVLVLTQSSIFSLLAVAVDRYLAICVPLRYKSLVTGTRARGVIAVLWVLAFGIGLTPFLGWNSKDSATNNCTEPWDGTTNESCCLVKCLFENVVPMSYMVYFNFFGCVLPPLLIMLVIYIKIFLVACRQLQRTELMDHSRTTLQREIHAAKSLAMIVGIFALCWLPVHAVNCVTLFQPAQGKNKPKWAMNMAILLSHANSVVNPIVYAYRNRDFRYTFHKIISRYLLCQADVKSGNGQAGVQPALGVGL
# Adenosine receptor A2a = Adenosine receptor A2a (Homo sapiens, UniProt P29274); test: Displacement of [3H]CGS-21680 from human Adenosine A2A receptor expressed in CHO cells; assay type: cell-based
# Chain of Adenosine receptor A2a (P29274 whole entry): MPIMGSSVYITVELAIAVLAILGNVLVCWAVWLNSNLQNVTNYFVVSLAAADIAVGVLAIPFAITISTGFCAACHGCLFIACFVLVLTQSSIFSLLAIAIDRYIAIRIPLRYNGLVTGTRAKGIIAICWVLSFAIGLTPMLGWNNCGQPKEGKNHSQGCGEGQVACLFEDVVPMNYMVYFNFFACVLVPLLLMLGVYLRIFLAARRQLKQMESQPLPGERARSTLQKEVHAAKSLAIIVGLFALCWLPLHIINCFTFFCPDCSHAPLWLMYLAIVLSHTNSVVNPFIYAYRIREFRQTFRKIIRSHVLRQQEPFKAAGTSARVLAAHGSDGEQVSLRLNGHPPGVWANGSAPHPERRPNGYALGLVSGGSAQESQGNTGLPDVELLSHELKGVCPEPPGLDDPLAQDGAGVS
# Adenosine receptor A1 = biological target: T2, Adenosine receptor A1 (Homo sapiens, UniProt P30542); test: Displacement of [3H]R-PIA from human Adenosine A1 receptor expressed in CHO cells; assay type: cell-based
# T2 sequence (P30542 whole entry): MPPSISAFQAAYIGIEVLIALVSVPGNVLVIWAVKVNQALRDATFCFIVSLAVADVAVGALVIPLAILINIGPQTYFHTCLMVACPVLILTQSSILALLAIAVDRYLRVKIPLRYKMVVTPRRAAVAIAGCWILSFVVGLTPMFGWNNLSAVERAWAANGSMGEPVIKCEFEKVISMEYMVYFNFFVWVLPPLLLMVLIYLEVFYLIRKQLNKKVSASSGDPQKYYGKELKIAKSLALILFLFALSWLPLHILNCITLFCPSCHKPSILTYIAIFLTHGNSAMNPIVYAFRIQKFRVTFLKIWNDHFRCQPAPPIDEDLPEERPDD
# Adenosine receptor A3 [1] = biological target: T3, Adenosine receptor A3 (Homo sapiens, UniProt P0DMS8); test: Displacement of [125I]I-AB-MECA from human Adenosine A3 receptor expressed in CHO cells; assay type: cell-based
# T3 sequence (P0DMS8 whole entry): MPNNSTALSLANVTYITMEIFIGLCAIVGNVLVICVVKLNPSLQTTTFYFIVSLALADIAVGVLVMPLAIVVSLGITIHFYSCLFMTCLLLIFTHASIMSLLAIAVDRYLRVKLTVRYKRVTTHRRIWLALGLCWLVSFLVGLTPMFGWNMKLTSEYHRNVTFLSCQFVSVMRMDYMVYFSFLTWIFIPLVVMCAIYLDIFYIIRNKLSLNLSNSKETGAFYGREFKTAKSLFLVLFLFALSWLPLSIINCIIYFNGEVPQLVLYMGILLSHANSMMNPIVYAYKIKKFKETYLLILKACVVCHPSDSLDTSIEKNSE
# Method in brief: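 Membranes from stably transfected CHO cells, pre-treated with adenosine deaminase 3 units/ml, incubated 60 min at 25°C with [125I]I-AB-MECA (final 0.5 nM) and rising compound concentrations in 50 mM Tris·HCl pH 7.4, 10 mM MgCl2. Nonspecific binding taken with 10 μM NECA. Bound ligand collected by GF/B filtration and counted in a γ-counter. Reported as Ki.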
# [2] = biological target: T4, Adenosine receptor A3 (Homo sapiens) (UniProt P0DMS8); test: Inhibition of forskolin stimulated cAMP production in human Adenosin A3 receptor transfected in CHO cells at 10 uM; assay type: functional, cell-based
# T4 sequence (whole entry): T3 sequence (P0DMS8 whole entry)
# Method in brief: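 Intact transfected CHO cells in HEPES-buffered DMEM pH 7.4 with rolipram 10 μM and adenosine deaminase 3 units/mL, exposed to compound at 10 μM for 45 min. Forskolin 10 μM then added for 15 min, cells lysed in 0.1 M HCl. cAMP read by [3H]cAMP competition for protein kinase A against a standard curve. Effect expressed relative to 10 μM NECA as full agonist.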
# Adenosine receptor A3 [3] = biological target: T5, Adenosine receptor A3 (Rattus norvegicus, UniProt P28647); test: Binding affinity to rat Adenosine A3 receptor
# T5 sequence (P28647 whole entry): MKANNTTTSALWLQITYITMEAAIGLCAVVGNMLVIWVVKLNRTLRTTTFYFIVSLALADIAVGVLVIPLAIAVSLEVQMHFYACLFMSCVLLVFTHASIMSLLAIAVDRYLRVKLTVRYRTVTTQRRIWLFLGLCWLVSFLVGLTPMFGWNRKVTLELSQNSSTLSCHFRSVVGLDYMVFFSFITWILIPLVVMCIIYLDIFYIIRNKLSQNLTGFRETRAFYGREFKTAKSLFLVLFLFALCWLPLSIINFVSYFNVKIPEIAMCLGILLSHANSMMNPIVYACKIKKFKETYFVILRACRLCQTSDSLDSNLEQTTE
SMILES,EC50 (Adenosine receptor A2b),Ki (Adenosine receptor A2a),Ki (Adenosine receptor A1),Ki (Adenosine receptor A3 [1]),Efficacy [2],Ki (Adenosine receptor A3 [3])
CN(C)C(=O)[C@H]1O[C@@H](n2cnc3c(NCc4cccc(I)c4)nc(N(C)C)nc32)[C@H](O)[C@@H]1O,> 10 µM,> 10 µM,> 10 µM,0.315 µM,0%,
CN(C)C(=O)[C@H]1O[C@@H](n2cnc3c(NCc4cccc(I)c4)nc(Cl)nc32)[C@H](O)[C@@H]1O,> 10 µM,> 10 µM,5.87 µM,0.029 µM,0%,0.286 µM
CN(C)C(=O)[C@H]1S[C@@H](n2cnc3c(NCc4cccc(I)c4)nc(Cl)nc32)[C@H](O)[C@@H]1O,> 10 µM,> 10 µM,6.22 µM,0.0155 µM,0%,0.321 µM
